Results on 1 compound are retold here after ChEMBL document CHEMBL1149648, “Norcantharimides, synthesis and anticancer activity: Synthesis of new norcantharidin analogues and their anticancer evaluation” (2007).

Format in all cases: functional
For one experiment, the system named is A-431. Kind of experiment: Cytotoxicity against human A431 cells after 72 hrs by MTT assay. The settings on record: A-431, 72 h. The method, boiled down:
(§1)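 Cells were grown in DMEM with 10% FBS, bicarbonate, penicillin/streptomycin and 4 mM glutamine at 37 °C under 5% CO2. Log-phase cells were plated in duplicate at 2500–4000 cells/well. After 24 h, medium with or without agent was added (stocks in DMSO or water). Growth inhibition was read by MTT at 540 nm after 72 h continuous exposure. Values are means (SEM) of 3–6 experiments.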
In general terms: Tetrazolium assays rely on reduction of a dye to a coloured formazan, in cell work by metabolically active cells.

A further experiment has as its system A2780. In words: Cytotoxicity against human A2780 cells after 72 hrs by MTT assay. To be noted: A2780, 72 h. The procedure, abridged: as §1
The test system of a further experiment is NCI-H460. In words: Cytotoxicity against human H460 cells after 72 hrs by MTT assay. The settings on record: NCI-H460, 72 h. The procedure, abridged:
as §1

The subject of another experiment is MCF7. In words: Cytotoxicity against human MCF7 cells after 72 hrs by MTT assay. To be noted: MCF7, 72 h. The method, boiled down: as §1
A further experiment has as its system SW480. In words: Cytotoxicity against human SW480 cells after 72 hrs by MTT assay. The settings on record: SW480, 72 h. The method, boiled down:
as §1

Experiment [1] is described as follows: Cytotoxicity against human BE2C cells after 72 hrs by MTT assay. The settings on record: BE(2)-C. The method, boiled down: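 Cells cultured in DMEM with 10% FBS, bicarbonate, penicillin, streptomycin and 4 mM glutamine at 37 °C, 5% CO2. Log-phase cells plated in duplicate at 2500–4000/well; test agent (DMSO stock) added 24 h later. After 72 h continuous exposure, MTT read at 540 nm; means of 3–6 experiments.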

The next experiment deals with DU-145. In words: Cytotoxicity against human DU145 cells after 72 hrs by MTT assay. To be noted: DU-145, 72 h. The method, boiled down:
as §1

A short description of experiment [2]: Cytotoxicity against human SJG2 cells after 72 hrs by MTT assay. To be noted: SJ-G2, 72 h. The method, boiled down:
as §1

The test system of another experiment is HT-29. In words: Cytotoxicity against human HT29 cells after 72 hrs by MTT assay. The settings on record: HT-29, 72 h. The method, boiled down:
as §1

In the case of `O=C1OC(=O)C2C3CCC(O3)C12` (centres undefined) [DEMETHYL-CANTHARIDIN], the GI50 – broadly, the concentration that inhibits growth by half – is 31 µM in the experiment on A-431; 38 µM in the experiment with A2780; 45 µM with NCI-H460; 68 µM in the experiment on MCF7; 44 µM in the experiment with SW480; 43 µM in experiment [1]. For the same compound, the figures for the GI50 (in the experiment with DU-145; in experiment [2]; in the experiment on HT-29) were 28 µM, 23 µM and 57 µM, respectively.
